# Screening results: PubChem, several laboratories
# SENP6 inh: SENP6 protease inhibitors, primary screen, biochemical, luminescence, uHTS; AID 2599, 2010; Recombinant SENP6 catalytic domain, aminoluciferin luminescence; Sentrin-specific protease 6 (Homo sapiens), Q9GZR1; inhibition, % at 10 µM; actives 1.8% (n = 330,000);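 active means inhibition above about 50% at the single tested dose, limit read from the data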;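 further: plate controls were DMSO wells with enzyme for no effect and DMSO wells lacking enzyme for full effect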
# Target sequence (Q9GZR1 628-1112 limits assumed): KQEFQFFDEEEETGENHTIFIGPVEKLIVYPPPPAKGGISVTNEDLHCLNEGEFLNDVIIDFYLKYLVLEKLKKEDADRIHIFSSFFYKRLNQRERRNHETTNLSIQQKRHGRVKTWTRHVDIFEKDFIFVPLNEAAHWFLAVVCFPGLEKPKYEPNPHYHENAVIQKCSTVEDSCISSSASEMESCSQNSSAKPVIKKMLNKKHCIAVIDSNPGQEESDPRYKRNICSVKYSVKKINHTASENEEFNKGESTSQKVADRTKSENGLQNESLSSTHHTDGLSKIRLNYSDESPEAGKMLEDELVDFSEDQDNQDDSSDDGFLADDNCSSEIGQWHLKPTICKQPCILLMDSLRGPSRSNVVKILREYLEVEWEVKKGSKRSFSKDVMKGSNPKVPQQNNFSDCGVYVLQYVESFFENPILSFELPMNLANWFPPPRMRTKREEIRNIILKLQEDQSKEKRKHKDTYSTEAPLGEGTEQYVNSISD
# SENP8 block-1: human SENP8 protease inhibitors, primary screen, biochemical, fluorescence, Nedd8 protein substrate, uHTS. actives 0.64% (n = 360,000). inhibition, % at 20 µM. recombinant SENP8. Sentrin-specific protease 8 (Homo sapiens), Q96LD8; in the data active means inhibition mostly above about 40%, no sharp cut-off; inactive means mostly below about 27%
# Platelet DG rel: inhibitors of platelet dense granule secretion, primary screen, cell-based, MLPCN, human platelets; human platelet-rich plasma, SFLLRN dense granule ATP release, luminescence; inhibition, %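 (compounds screened at 7.5 µM in platelet-rich plasma)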; actives 0.22% (n = 300,000); AID 1663, 2009;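 active means mean replicate score, as percent of positive control, at or above 50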
# SENP8 block-2: SENP8 protease inhibitors, primary screen, biochemical, luminescence; Sentrin-specific protease 8 (Homo sapiens), Q96LD8; purified SENP8, Z-RLRGG-aminoluciferin cleavage; inhibition, % at 10 µM; actives 1.2% (n = 330,000); AID 2540, 2010; in the data active means inhibition above about 50%
# SENP1 FRET inh: human SENP1 catalytic domain inhibitors, primary screen, biochemical, FRET, uHTS; Sentrin-specific protease 1 (Homo sapiens), Q9P0U3; recombinant SENP1 catalytic domain, CyPet-SUMO1-YPet FRET cleavage; inhibition, % at 10 µM; actives 0.21% (n = 360,000);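 active means inhibition at least 30% at 10 µM, raw YFP signal under a set limit, fluorescence ratio 0.5 to 1.5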;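 further: 0% = enzyme with DMSO and 100% = no enzyme wells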
#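 Assay system – human recombinant His6-tagged SENP1 catalytic domain enzyme · Input – SENP1 enzyme, 20 pM final · Buffer or medium – Tris pH 8 buffer plus EDTA, NaCl, BME, BSA, NP40, catalase · Schedule – 50 min reaction at room temperature · Technique – FRET read of cyan and yellow fluorescence · Control set – no-enzyme wells low, DMSO-plus-enzyme wells high control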
# SENP7 inh: SENP7 protease inhibitors, primary screen, biochemical, luminescence, uHTS. inhibition, % at 5 µM. AID 434973, 2010. Sentrin-specific protease 7 (Homo sapiens), Q9BQF6. actives 1.5% (n = 330,000). recombinant SENP7, Z-RLRGG-aminoluciferin luminescence, 40 min;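 active means inhibition above about 50% at the single test dose, limit read from the data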;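 further: plate controls were DMSO with enzyme for no effect and no enzyme buffer wells for full effect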
# SENP8 confirm: SENP8 protease inhibitors, retest, confirmation, biochemical, luminescence, single concentration; shares compounds with SENP7 inh; Recombinant SENP8, Z-RLRGG-aminoluciferin luminescence, 60 min; inhibition, % at 12.5 µM; actives 40% (n = 6,200); AID 488912, 2010;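 active means mean inhibition across replicates above about 50%, limit read from the data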
# SENP6 conf: SENP6 protease inhibitors, confirmation, biochemical, luminescence, single concentration. shares compounds with SENP7 inh. recombinant SENP6, Z-RLRGG-aminoluciferin luminescence. inhibition, % at 12.5 µM. actives 58% (n = 6,200). AID 488915, 2010
# SENP7 conf: SENP7 protease inhibitors, retest, confirmation, biochemical, luminescence, single concentration | shares compounds with SENP7 inh | recombinant SENP7, Z-RLRGG-aminoluciferin luminescence, 40 min | inhibition, % at 12.5 µM | actives 69% (n = 6,200) | AID 488917, 2010
# Casp3 select: caspase-3 protease inhibitors, confirmation, selectivity assay for SENP inhibitor project, biochemical, single concentration | purified caspase-3, Z-DEVD-aminoluciferin luminescence, 60 min | shares compounds with SENP7 inh | actives 60% (n = 6,200) | AID 488918, 2010 | inhibition, % at 12.5 µM;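 active means mean inhibition above about 50%, limit read from the data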;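 further: plate controls were enzyme with DMSO for no effect and wells without caspase-3 for full effect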
# SENP luc ctr: luminescence interference (SENP counter-screen). shares compounds with SENP7 inh. Pre-incubated SENP8/Z-RLRGG-aminoluciferin, luciferase luminescence interference. inhibition, % at 12.5 µM. actives 39% (n = 6,200);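 active means mean inhibition above about 50% when retested at one dose, limit read from the data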;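 further: plate controls were DMSO wells with completed reaction for no effect and substrate without enzyme for full effect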
# * = called active by the depositor; i = inactive; / = no result shown. The list is not random: actives were taken first. Their share in the collection is about 2.6%.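 How the source made its calls, unless noted: active means mean inhibition above about 50% in the one-dose retest (limit read from the data); inactive means the rest.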
SMILES,SENP6 inh,SENP8 block-1,Platelet DG rel,SENP8 block-2,SENP1 FRET inh,SENP7 inh,SENP8 confirm,SENP6 conf,SENP7 conf,Casp3 select,SENP luc ctr
CCOC(=O)c1cn2nc(N3CCCCC3)ccc2n1,72*,-305,2,68*,1,71*,72*,72*,93*,89*,78*
Cc1ccc([C@H]2C[C@H](n3cc(COC(=O)c4ccccc4)nn3)[C@@H](O)CN2C(=O)C2CCCCC2)cc1,/,7,/,/,2,/,/,/,/,/,/
Cc1ccc(NC2=C(Cl)C(=O)c3ccccc3C2=O)cc1,/,2,2,/,2,/,/,/,/,/,/
CC(=Nc1ccc(C)cc1)c1sc2ccccc2c1O,94*,-53,20,90*,-22,96*,95*,96*,101*,85*,48
COc1ccc(CNCC(=O)Nc2ccccc2-n2cccc2)cc1,-1,7,0,-4,2,6,/,/,/,/,/
CCOc1cc(/C=C2\C(=O)N(c3nc(-c4ccc(Br)cc4)cs3)N=C2c2ccccc2)ccc1O,51*,27,8,5,2,-2,10,7,-3,-2,-1
Cc1ccsc1/C=N/NC(=O)c1sccc1C,88*,-6,27,84*,1,93*,14,92*,101*,94*,23
Oc1sc(C=Nc2ccc(F)cc2)c2ccccc12,-38,-67,0,39,-18,47,/,/,/,/,/
Cc1ccc(C)c(NC(=O)c2cc(-c3cc(C)ccc3O)n[nH]2)c1,32,12,6,22,2,66*,28,29,82*,43,38
COc1ccc(NC(=O)c2ccc(C)cc2)cc1,63*,30,-1,27,0,41,35,31,71*,68*,14
Cc1c(C(=O)Nc2nnc(C(F)(F)F)s2)oc2ccccc12,47,-237,1,39,1,62*,53*,54*,60*,59*,22
COc1ccc(C(=O)c2ccccc2CN2C(=O)c3ccccc3C2=O)cc1,/,22,/,/,0,/,/,/,/,/,/
CCc1sc(C(C2C(=O)CC(C)(C)CC2=O)C2C(=O)CC(C)(C)CC2=O)cc1[N+](=O)[O-],10,13,6,7,2,7,/,/,/,/,/
COc1ccc2nc(NC(=O)c3ccc([N+](=O)[O-])o3)sc2c1,63*,-32,4,16,-9,44,46,68*,74*,14,32
COc1ccc2nc(-c3ccc(N)cc3)[nH]c2c1,75*,i,29,54*,-2,83*,68*,61*,91*,86*,74*
O=C(CSc1nnc(CNC(=O)c2ccc(F)cc2)o1)Nc1nccs1,-4,8,6,-8,-1,-6,/,/,/,/,/
